In one series the test system is isolated uterus. To be noted: rat isolated uterus; cited from earlier work.
Another series concerns rat mammary gland. To be noted: cited from earlier work.
A short description of series [1]: Stability in phosphate buffer pH 7.2. Type of series: physicochemical. Put shortly: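 Peptides were incubated at 37 °C in phosphate buffer at pH 7.2 without serum. Remaining peptide was sampled at 1, 3, 5, 20, 24 and 48 h and measured by RP-HPLC-MS.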
The next series in a line: Serum stability. In kind it is in vitro ADME, human. The gist of the method:
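Test compound in water (1 mg/mL stock) diluted to 0.1 mg/mL in phosphate buffer pH 7.2, then added to serum from one 40th-week pregnant donor (oxytocinase-rich) and incubated at 37 °C with a reference peptide as internal standard. Aliquots at 1, 3, 5, 20, 24, 48 h were quenched in H2O/CH3CN (1:1) with 0.1% TFA, held 5 min at 0 °C and centrifuged.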

The half-life is the time needed for the level to fall by half in the phase considered.

Ends that are not written are not given here.

Turning to “(1,6-di-serine)-oxytocin (SYIQNSPLG; ends and bridges not checked; UniProt P01178 20-28, looked up, variant C1S C6S) [[Ser(1,6)]OT]”, the contractile activity result in the series on isolated uterus and in the series on rat mammary gland was “devoid of any contractile activity” throughout.
`CC[C@H](C)[C@@H]1NC(=O)[C@H](Cc2ccc(O)cc2)NC(=O)[C@@H](N)CSSC[C@@H](C(=O)N2CCC[C@H]2C(=O)N[C@@H](CC(C)C)C(=O)NCC(N)=O)NC(=O)[C@H](CC(N)=O)NC(=O)[C@H](CCC(N)=O)NC1=O` [OT, Oxytocin]: the half-life was 24 h in series [1] and 16 h in “Serum stability” (human, serum). In “Serum stability” (woman serum at 40th week of pregnancy, 37 °C), the “time after which not detectable by analytical RP-HPLC” value was 48 h.
Regarding “(1,6-di-alanine)-oxytocin (AYIQNAPLG; ends and bridges not checked; UniProt P01178 20-28, looked up, variant C1A C6A) [[Ala(1,6)]OT]”, the contractile activity entry with isolated uterus and in the series with rat mammary gland was “devoid of any contractile activity” throughout.

The values above are taken from publication PMC10519257 (Journal of Enzyme Inhibition and Medicinal Chemistry, 2023).
